Reference: article PMC8317130 (Journal of medicinal chemistry, 2020)
Converted amounts (≈) assume the structure as drawn. “Also recorded” adds a separate entry of the source. Where two headings read alike, the source gives them in different places.

Key:
E. faecium ATCC 700221 = assay: Time-kill assay; assay type: cell-based; conditions: 5× MIC, 24 hours, 37 °C
E. faecium HM-965 = assay: MIC, broth microdilution; assay type: cell-based
Method in brief: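 MIC by CLSI broth microdilution against E. faecium HM-965. Cells grown overnight on trypticase soy agar at 37 °C, set to 0.5 McFarland, and diluted in TSB to about 5 × 10^5 CFU/mL. Compounds from 10 mg/mL DMSO stocks serially diluted in plates.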

VRE strains = assay: MIC in ambient air versus 5% CO2 on representative enterococcal strains; assay type: cell-based, Enterococcus; conditions: five representative enterococcal strains
Method in brief: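 CLSI broth microdilution. Enterococci grown overnight on trypticase soy agar at 37 °C, adjusted to 0.5 McFarland, then diluted in TSB to about 5 × 10^5 CFU/mL. Compounds from 10 mg/mL DMSO stocks serially diluted.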

panel of VRE isolates = assay: MIC50/MIC90 over panel of eleven VRE clinical isolates; assay type: cell-based, E. faecium, E. faecalis; conditions: Enterococcus
Caco-2 [1] = assay: Bi-directional Caco-2 permeability; assay type: in vitro ADME, human
Method in brief: (§1)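 Bidirectional (A→B and B→A) transport across Caco-2 monolayers, run by a contract lab. Donor/receiver pH 6.5/7.4. Concentrations measured as chromatographic peak areas. Papp (10^-6 cm/s) derived from end-point receiver concentration, incubation time, monolayer area and mid-point donor concentration. Recovery (%) = donor plus receiver amounts at end, relative to donor amount at time zero.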

[2] = Bi-directional Caco-2 permeability; assay type: in vitro ADME, human; conditions: human, Caco-2
Method in brief: as §1

Aqueous solubility = assay type: physicochemical; conditions: for solubility at 24 h: PBS buffer, pH 7.4
Caco-2 [3] = conditions: cited from earlier work
plasma protein = conditions: cited from earlier work
[4] = In vivo pharmacokinetics, oral gavage; parameters: species or system mice; conditions: male, ICR, mouse, plasma, 10 mg/kg

## CC(=O)NC[C@H]1CN(c2ccc(N3CCOCC3)c(F)c2)C(=O)O1 [linezolid, reference compound]
E. faecium ATCC 700221
  bacteriostatic or bactericidal activity: bacteriostatic

## NS(=O)(=O)c1nnc(NCC2CCCCC2)s1 [Compound 30, 5-((cyclohexylmethyl)amino)-1,3,4-thiadiazole-2-sulfonamide]
E. faecium HM-965
  anti-VRE activity (in words): inactive against VRE

## CC(=O)Nc1ccc(S(N)(=O)=O)cc1 [Compound 35, N-(4-sulfamoylphenyl)acetamide]
E. faecium HM-965
  anti-VRE activity (in words): complete loss of activity

## NS(=O)(=O)c1nnc(NC(=O)CC2CCCCC2)s1 [Compound 20, 2-Cyclohexyl-N-(5-sulfamoyl-1,3,4-thiadiazol-2-yl)acetamide]
VRE strains
  activity against VRE strains in presence of 5% CO2: inactive

## CN[C@H](CC(C)C)C(=O)N[C@H]1C(=O)N[C@@H](CC(N)=O)C(=O)N[C@H]2C(=O)N[C@H]3C(=O)N[C@H](C(=O)N[C@H](C(=O)O)c4cc(O)cc(O)c4-c4cc3ccc4O)[C@H](O)c3ccc(c(Cl)c3)Oc3cc2cc(c3O[C@@H]2O[C@H](CO)[C@@H](O)[C@H](O)[C@H]2O[C@H]2C[C@](C)(N)[C@H](O)[C@H](C)O2)Oc2ccc(cc2Cl)[C@H]1O [vancomycin, reference compound]
Panel of VRE isolates
  MIC90: > 64 µg/mL

## NS(=O)(=O)c1nnc(NC(=O)CN2CCOCC2)s1 [Compound 26, 2-(Morpholin-1-yl)-N-(5-sulfamoyl-1,3,4-thiadiazol-2-yl)acetamide]
E. faecium ATCC 700221
  bacteriostatic or bactericidal activity: bacteriostatic
Caco-2 [1]; Caco-2 permeability assay
  concentration of molecule in the receiver chambers: below the limit of detection
[2]
  recovery: 83%
Aqueous solubility
  maximum solubility relative to MIC against E. faecium HM-965: approximately 40 fold
  solubility at 24 h: 39 µg/mL (≈ 127 µM)

## CC(=O)Nc1nnc(S(C)(=O)=O)s1 [Compound 33, N-(5-(Methylsulfonyl)-1,3,4-thiadiazol-2-yl)acetamide]
E. faecium HM-965
  anti-VRE activity (in words): abolished the anti-VRE activity; also recorded: inactive against VRE strains; also recorded: complete loss of activity

## CC(=O)Nc1ncc(S(N)(=O)=O)s1 [Compound 34, N-(5-sulfamoylthiazol-2-yl)acetamide]
E. faecium HM-965
  anti-VRE activity (in words): abrogated activity against VRE; also recorded: complete loss of anti-VRE activity

## CC(=O)Nc1nnc(S(N)(=O)=O)s1 [AZM, N-(5-sulfamoyl-1,3,4-thiadiazol-2-yl)acetamide]
VRE strains
  activity against VRE strains in presence of 5% CO2: inactive
E. faecium ATCC 700221
  bacteriostatic or bactericidal activity: bacteriostatic
Caco-2 [3]; Caco-2, pH 6
  Papp A → B: 0.19^f 10^−6 cm/sec
  Papp B → A: 0.77^f 10^−6 cm/sec
Caco-2 [3]; Caco-2
  apparent permeability coefficient, Papp, low-permeable drug class: < 5e+12 ×10⁻⁶ cm/s
  net transport (A➔B) with P-gp inhibitors: up to 1.92
Caco-2 [3]
  net transport (A➔B): 0.24
Plasma protein
  plasma protein binding: over 90%

## NS(=O)(=O)c1nnc(NC(=O)CCC2CCCCC2)s1 [Compound 22, 3-Cyclohexyl-N-(5-sulfamoyl-1,3,4-thiadiazol-2-yl)propanamide]
[4]
  concentration at 1440 min: 0 ng/mL
E. faecium ATCC 700221
  bacteriostatic or bactericidal activity: bacteriostatic
Caco-2 [1]; Caco-2, pH 6.5/7.4
  net transport (A➔B): 0.46
Aqueous solubility
  maximum solubility relative to MIC against E. faecium HM-965: approximately 1500 fold
  solubility at 24 h: 10.4 µg/mL (≈ 32.7 µM)
Panel of VRE isolates; read-out: MIC90 converted to molar cellular potency
  MIC90: 0.0942 µM
